We go through 2 compounds from publication PMC4097008 (Molecular immunology, 2014).

Molecules are shown by their SMILES. Read-outs that look alike come from different tables or passages of the source.

The target in assay [1] is T1, Bla g 4 (Blattella germanica, UniProt P54962). As to the kind of experiment: isothermal titration calorimetry. Format: binding. An outline of the steps: (§1)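 Bla g 4 binding enthalpy was recorded by ITC at 25°C in 20 mM phosphate buffer, pH 8.0, with 100 μM protein and test amine titrant at 1 mM initial concentration. Supporting 1H-15N HSQC titrations used 0.2 mM 15N-labelled Bla g 4 (M9, 15N ammonium chloride) in 20 mM acetate, pH 4.5, 10% D2O, at 308 K and 800 MHz. Protein:ligand molar ratios were 1:0, 1:0.5, 1:1 and 1:2.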
(In ITC the heat of successive injections is recorded.)

The target in assay [2] is T1, Bla g 4. Kind of assay: isothermal titration calorimetry. The format is binding. The procedure, abridged:
as §1
This is another data set of the same source.

T1 sequence (P54962 7-182): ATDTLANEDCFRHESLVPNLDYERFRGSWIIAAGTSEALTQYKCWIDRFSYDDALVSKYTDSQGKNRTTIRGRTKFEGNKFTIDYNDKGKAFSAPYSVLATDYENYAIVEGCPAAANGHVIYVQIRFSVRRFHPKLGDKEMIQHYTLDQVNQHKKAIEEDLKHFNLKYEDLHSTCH

Take `NC[C@H](O)c1ccc(O)cc1` [octopamine]: binding at Bla g 4 [1] was characterised by a dissociation constant (Kd) of 185 nM.

`NCCc1ccc(O)cc1` [tyramine]: the dissociation constant Kd (in general, the constant that tells how readily two partners part at equilibrium) on Bla g 4 [2] was 45 nM.
